Consider 5 molecules from ChEMBL document CHEMBL3272082, “Racemic diastereoisomers of 1-amino-2-hydroxycyclopentanecarboxylic acid” (J Med Chem, 1976).

Data set [1] relates to Escherichia coli. Description: Antimicrobial activity against Escherichia coli 9723 assessed as growth inhibition up to 300 ug/ml. The format is functional, organism-based. The method in brief: (§1)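 Microbial growth toxicity tested by typical microbial procedures; each isomer at concentrations up to 300 μg/ml.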
In data set [2] the test system is Jensen sarcoma. Description: Inhibition of growth of rat Jensen sarcoma cells assessed as new cells at 50 ug/ml after 72 hrs in presence of 26 ug/ml serine (reference value: 100%). The format is functional. Also noted: scale not given: the % may be the effect or the level left. The gist of the method:
(§2)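 Jensen sarcoma cells seeded at 400000 cells/flask in replicate flasks in McCoy's 7a medium with 10% fetal calf serum, gassed with 8% CO2–92% air, 37°, 24 hr, then counted for zero time. Medium replaced with fresh medium containing analog at 50 μg/ml, with threonine added as listed and serine in medium at 26 μg/ml. Medium renewed at 48 hr. New cells counted at 72 hr, expressed as % of control in normal medium.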

The subject of data set [3] is Escherichia coli. In words: Antimicrobial activity against Escherichia coli W assessed as growth inhibition up to 300 ug/ml. The format is functional. The method in brief: as §1
Data set [4] can be described thus: Retardation factor of the compound in cyclohexylamine-water-methyl ethyl ketone-1-butanol at 1:2.5:5:5 ratio by paper chromatography. As to conditions: buffer. The format is physicochemical. The method in brief: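 Paper chromatography in cyclohexylamine–water–methyl ethyl ketone–1-butanol (1:2.5:5:5). Rf values compared with allothreonine and threonine run in the same system.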

Data set [5] has as its system Jensen sarcoma. In words: Inhibition of growth of rat Jensen sarcoma cells assessed as new cells at 50 ug/ml after 72 hrs in presence of 18 ug/ml threonine and 26 ug/ml serine (reference value: 100%). Also noted: scale not given: the % may be the effect or the level left. The format is functional. The method in brief:
as §2

Data set [6] concerns Lactiplantibacillus plantarum. In words: Antimicrobial activity against Lactobacillus arabinosus 8014 assessed as growth inhibition up to 300 ug/ml. The format is functional, organism-based. The method in brief:
as §1

Data set [7] relates to Enterococcus faecalis. Description: Antimicrobial activity against Streptococcus faecalis 8043 assessed as growth inhibition up to 300 ug/ml. The format is functional, organism-based. The gist of the method: as §1
Data set [8] deals with Jensen sarcoma. Description: Inhibition of growth of rat Jensen sarcoma cells assessed as new cells at 50 ug/ml after 72 hrs in presence of 50 ug/ml threonine and 26 ug/ml serine (reference value: 100%). In kind it is functional. Also noted: scale not given: the % may be the effect or the level left. The gist of the method:
as §2

For data set [9], the system named is Leuconostoc mesenteroides. Description: Antimicrobial activity against Leuconostoc mesenteroides 10830 assessed as growth inhibition up to 300 ug/ml. In kind it is functional. The method in brief:
as §1

In data set [10] the test system is Jensen sarcoma. Description: Inhibition of growth of rat Jensen sarcoma cells assessed as new cells at 50 ug/ml after 72 hrs in presence of 25 ug/ml threonine and 26 ug/ml serine (reference value: 100%). Also noted: scale not given: the % may be the effect or the level left. In kind it is functional. The gist of the method:
as §2

The structures appear in SMILES notation. Active and inactive are the calls of the source. The rule behind the calls is not given here.

In the case of `N[C@@]1(C(=O)O)CCC[C@@H]1O` (relative stereo), the “growth inhibition (GI)” value in [1], in data set [3], in data set [6], in data set [7] and in data set [9] was “inactive” each time. For the same molecule, the values for the Activity in [2], in [5] and in [8] were 12%, 69% and 68%, respectively. Also, the Rf in data set [4] was 0.38.

Consider `N[C@@]1(C(=O)O)CCC[C@H]1O` (relative stereo), for which the “growth inhibition (GI)” value in data set [1], in data set [3], in [6], in data set [7] and in data set [9] was “inactive” in each case. Besides, the figures for the Activity in data set [2], in [5] and in data set [8] were 12%, 68% and 68%, respectively. Moreover, the Rf in data set [4] came out at 0.45.

For the molecule `C[C@H](O)[C@H](N)C(=O)O`, the Rf in [4] is reported as 0.41.

With `NC1(C(=O)O)CCCC1` [CYCLOLEUCINE], the Activity in data set [2] amounted to 0%; in data set [10], 5%.

Consider `C[C@@H](O)[C@H](N)C(=O)O` [THREONINE], for which the Rf in data set [4] is reported as 0.54.
